Screening results from PubChem.
Kir21 block: Kir2.1 (mouse) channel inhibition. HEK293-Kir2.1, FluxOR thallium flux fluorescence; hits give low values. P35561. 310,000 tested, 0.85% active. B-score at 10 µM;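 active means fluorescence ratio B-score at or below minus 3 SD of library scores, with starting-brightness B-score within 2 SD, cut at about -4.2 in these data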;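 further: channel flux triggered by added potassium and thallium sulfate stimulus; B-score of peak minus minimum fluorescence over baseline after thallium stimulus; more negative B-score means stronger Kir2.1 block with less thallium influx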
Target sequence (P35561 whole entry, looked up): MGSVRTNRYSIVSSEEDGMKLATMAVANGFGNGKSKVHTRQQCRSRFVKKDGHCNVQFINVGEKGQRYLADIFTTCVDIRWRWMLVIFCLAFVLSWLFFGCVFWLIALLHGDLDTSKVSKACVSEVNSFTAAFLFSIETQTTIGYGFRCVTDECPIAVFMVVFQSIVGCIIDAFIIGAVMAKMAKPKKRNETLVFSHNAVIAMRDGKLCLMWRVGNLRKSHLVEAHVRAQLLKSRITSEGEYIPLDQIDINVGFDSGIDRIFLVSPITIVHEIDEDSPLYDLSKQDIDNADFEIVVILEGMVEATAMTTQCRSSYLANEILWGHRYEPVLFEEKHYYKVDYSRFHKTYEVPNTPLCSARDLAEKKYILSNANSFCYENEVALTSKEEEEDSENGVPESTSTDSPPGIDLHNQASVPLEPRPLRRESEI
MrgX1 antagonist: blocks BAM8-22 activation of human MrgX1 receptor. Q96LB2. MRGX1-HEK293 calcium flux, Fluo-4, BAM8-22 antagonism; hits give low values. B-score at 10 µM. 310,000 tested, 1.3% active. AID 588676;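 active means calcium-response B-score plate-corrected more than 3 library SD below zero, starting fluorescence within 5 deviations, no agonist response on first addition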;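 further: peak minus trough fluorescence over baseline after final BAM8-22 challenge near maximal dose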
Target sequence (Q96LB2 whole entry, looked up): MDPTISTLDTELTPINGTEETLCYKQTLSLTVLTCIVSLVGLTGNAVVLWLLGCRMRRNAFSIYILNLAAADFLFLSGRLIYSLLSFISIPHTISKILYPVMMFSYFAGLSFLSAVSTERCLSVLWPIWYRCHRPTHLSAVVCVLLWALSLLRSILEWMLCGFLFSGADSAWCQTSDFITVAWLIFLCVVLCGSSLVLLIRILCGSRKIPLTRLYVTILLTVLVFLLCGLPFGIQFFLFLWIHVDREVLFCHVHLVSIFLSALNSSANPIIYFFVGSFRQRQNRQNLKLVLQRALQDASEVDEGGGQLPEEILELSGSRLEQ
RGS4 block: inhibitors of human RGS4; P49798; HEK293 M3R/RGS4 inducible, Fluo-4 calcium flux; hits give high values; triggered by carbachol at its EC20; B-score at 10 µM; 310,000 tested, 0.45% active;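 active means B-score, a plate-corrected calcium signal, over three deviations above library mean, with baseline fluorescence within five deviations of library mean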;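 further: RGS4 expression induced by doxycycline in cells with stable M3 receptor; B-score is computed from the integrated fluorescence ratio over baseline after carbachol; higher B-score means a larger calcium signal and so more RGS4 inhibition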
MrgX1 allo act: human MrgX1 positive allosteric modulation, primary screen. MrgX1-HEK293, Fluo-4 calcium flux, FDSS; hits give high values. Q96LB2. B-score at 10 µM. 310,000 tested, 0.63% active;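 active means plate-corrected calcium response at least 3 library SD above typical, normal starting fluorescence, not activating the receptor alone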;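 further: compound read alongside a low EC10 to EC30 dose of BAM8-22 agonist; peak minus trough fluorescence over baseline measured at the second addition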
MrgX1 ag: activates human MrgX1 receptor signaling; 310,000 tested, 0.44% active; AID 588627; Q96LB2; B-score at 10 µM; MrgX1-HEK293 cells, Fluo-4 calcium fluorescence, agonist mode; hits give high values;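 active means calcium response B-score plate-corrected fluorescence ratio at least 3 library SD, with starting fluorescence B-score inside 5 SD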
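Material: HEK293 cells stably expressing human MrgX1 receptor | Quantity: 15,000 cells per well | Times: Cells plated overnight, dye loaded 0.5 h 37 °C, 0.5 h room temperature | Measured by: Kinetic Fluo-4 NW fluorescence of intracellular calcium | Control set: Positive and negative controls per plate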
RGS4 act: RGS4 potentiation or activation | 310,000 tested, 0.92% active | HEK293 M3R/inducible RGS4, carbachol calcium flux Fluo4; hits give low values | B-score at 10 µM;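 active means B-score of the integrated calcium signal more than 4 SD below the library mean, with starting fluorescence not abnormally high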;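 further: negative B-score means reduced calcium response which marks RGS4 activation or potentiation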
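System: HEK293 FlpIn-TREx cells, stable M3R, doxycycline-inducible RGS4. Timing: overnight RGS4 induction, 30 min dye load 37 °C, 20 min compound RT. Also added: carbachol, ECmax concentration. Measured by: Fluo4 fluorescence kinetic imaging of calcium. Evaluation: integrated calcium ratio converted to B score.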
MrgX1 ant reconf: reconfirmed antagonist of human MrgX1 receptor signaling; 2,300 tested, 19% active; remaining BAM8-22 calcium response % of control (hits give low values), % at 10 µM; MrgX1-HEK293, BAM8-22 calcium flux, Fluo-4; hits give low values; shares compounds with MrgX1 antagonist;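 active means remaining agonist calcium response no higher than 100% minus 3 SD of agonist-only control wells, with starting fluorescence near control levels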;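 further: agonist BAM8-22 given at a near maximal EC90 to ECmax level; peak minus minimum fluorescence divided by baseline after agonist addition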
HEK293 Ca flux: MrgX1 antagonist counter-screen hit in parental HEK293 cells | fluorescence ratio F(max-min)/F0 at 10 µM | 4,000 tested, 2% active | shares compounds with MrgX1 antagonist | Fluo-4 calcium fluorescence, FDSS;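 active means duplicate-averaged calcium fluorescence ratio at least three times the standard deviation of buffer wells, a nonspecific response in parental cells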
HEK293 Ca counter: activity in parental HEK293 cells without MrgX1. parental HEK293 calcium flux, Fluo-4 fluorescence ratio; hits give high values. 4,000 tested, 0.4% active. fluorescence ratio F(max-min)/F0 at 10 µM. shares compounds with MrgX1 antagonist;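 active means calcium fluorescence ratio, averaged over duplicates, at least 3 SD of the buffer-well ratio, meaning a nonspecific response in receptor-free cells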;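 further: untransfected parental HEK293 lacking MrgX1 used as counterscreen for MrgX1 allosteric activators; fluorescence change taken during the second addition on a kinetic imager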
HEK293 Ca cntr2: activity in parental HEK293 cells lacking MrgX1 receptor. fluorescence ratio F(max-min)/F0 at 10 µM. shares compounds with MrgX1 antagonist. Fluo-4 calcium fluorescence (FDSS); hits give high values. AID 624115. 4,000 tested, 8.7% active;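 active means calcium fluorescence ratio at least three times the spread of buffer wells, meaning a non-specific response in parental cells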
* marks the source's active call; other numbers are inactive results; i = inactive; . = not tested or not shown. Only some compounds are listed: those with a hit (about 4.1% of all), similar ones and a draw of the others.

SMILES | Kir21 block | MrgX1 antagonist | RGS4 block | MrgX1 allo act | MrgX1 ag | RGS4 act | MrgX1 ant reconf | HEK293 Ca flux | HEK293 Ca counter | HEK293 Ca cntr2
O=S(=O)(c1ccccc1Cl)N1CCC(O)(c2ccc3c(c2)OCO3)CC1 | 0.38 | -4.9* | i | i | i | i | i | i | i | i
CCCn1c(CCc2ccccc2)n[nH]c1=S | -0.02 | -7.5* | i | i | i | i | i | i | i | i
CCC/C(=N/NC(=O)c1ccc2c(c1)OCO2)c1cccs1 | 0.04 | i | i | i | i | i | . | . | . | .
CCN(CC)CCn1c2c(c(SCC(=O)Nc3ccc(F)c(F)c3)nc1=O)CCC2 | -0.55 | -9.5* | i | i | i | i | i | i | i | i
Cc1ccc(-n2c(-c3ccncc3)nnc2-c2cccs2)cc1 | 0.01 | -5.7* | i | i | i | i | i | i | i | i
COC(=O)c1ccc2c(c1)NC(=O)C1CCCN21 (centres undefined) | 0.6 | i | i | i | i | i | . | . | . | .
COc1ccc(CN2C3CCCC2CC(NC(=O)Nc2cccc(C)c2)C3)cc1 (centres undefined) | -0.15 | -7.9* | i | i | i | i | 72%* | i | i | i
Cc1ccc2oc(C(=O)Nc3nnc(C)s3)c(C)c2c1 | -0.55 | -4.7* | i | i | i | i | i | i | i | i
Cc1ccc(NC(=S)NCCSc2ccc(Cl)cc2)c(C)c1 | -3.3 | -6.3* | i | i | i | i | i | i | i | i
CCOC(=O)COc1ccc(S(=O)(=O)NCC2CCCO2)cc1 (centres undefined) | -2.6 | -4.7* | i | i | i | i | i | i | i | i
COc1ccc(S(=O)(=O)N/N=C\c2ccc3c(c2)OCO3)cc1 | 0.08 | i | i | i | i | i | . | . | . | .
COc1ccc(NC(=O)Nc2nnc(-c3ccncc3)s2)cc1 | -0.15 | i | i | i | i | i | . | . | . | .
O=[N+]([O-])c1cc([N+](=O)[O-])c(Oc2ccc(F)cc2F)cc1NN1CCCCC1 | 0.32 | i | i | i | i | i | . | . | . | .
O=C1C(=O)N(Cc2cccnc2)C(c2ccccn2)/C1=C(/O)c1ccc(F)cc1 (centres undefined) | 0.5 | -5.1* | i | i | i | i | i | i | i | i
COCC(C)NC(=O)c1cc(-c2ccc(O)cc2)on1 (centres undefined) | 1.5 | -6* | i | i | i | i | i | i | i | i
O=C(Nc1ccc(C2=NCCN2)cc1)c1ccc(C(=O)Nc2ccc(C3=NCCN3)cc2)c(Cl)c1 | -0.67 | i | i | i | i | i | . | . | . | .
N#Cc1ccc(CSc2nnc(-c3ccccc3)n2Cc2ccco2)cc1 | -1.7 | i | i | i | i | i | . | . | . | .
Cc1ccc2nsnc2c1NC(=O)COc1ccccc1F | 1.8 | -6.1* | i | i | i | i | 84%* | i | i | i
COc1ccc(C(=O)Nc2cc(OC)c(Cl)cc2Cl)cc1 | 0.76 | i | i | i | i | i | . | . | . | .
COc1ccc2c(Cn3cnc4cc([N+](=O)[O-])ccc4c3=O)cc(=O)oc2c1 | 0.23 | i | i | i | i | i | . | . | . | .
COc1ccc(-n2nc(C(=O)NCc3ccco3)c3c4ccccc4n(C)c3c2=O)cc1Cl | -0.2 | i | i | i | i | i | . | . | . | .
CCC(C)(C)n1nnnc1C(c1cc2cc3c(cc2[nH]c1=O)OCO3)N1CCCCC1 (centres undefined) | -0.86 | -5.9* | i | i | i | i | i | i | i | i
N=C(N)Sc1nc(N2CCCCC2)nc(N2CCCCC2)n1 | -0.71 | i | i | i | i | i | . | . | . | .
Cc1ccc(C(=O)CN2C(=O)C(=O)N(Cc3ccccc3)C2=O)cc1 | -1.6 | -6.4* | i | i | i | i | 80%* | i | i | i
Cc1ccc(-c2ccccc2)n1-c1ccc(C(=O)O)cc1 | -0.2 | -4.6* | i | i | i | i | 78%* | i | i | i
SMILES | Kir21 block | MrgX1 antagonist | RGS4 block | MrgX1 allo act | MrgX1 ag | RGS4 act | MrgX1 ant reconf | HEK293 Ca flux | HEK293 Ca counter | HEK293 Ca cntr2
CCOC(=O)c1sc2nc(NC(=O)C(C)(C)C)sc2c1C | -0.55 | -5.1* | i | i | i | i | 79%* | i | i | i
Cc1cc(C(=O)c2ccccc2)nc2ccccc12 | -1.5 | i | i | i | i | i | . | . | . | .
Cc1ccc(NC(=O)CCNS(=O)(=O)c2ccccc2)cc1S(=O)(=O)N1CCOCC1 | 0.87 | -6.7* | i | i | i | i | i | i | i | i
COCCN1C=C(C(=O)OC)C(c2ccccc2C(F)(F)F)C(C(=O)OC)=C1 | -0.26 | i | i | i | i | i | . | . | . | .
COCCn1c(SCC(=O)N2CC(=O)Nc3ccccc32)nnc1-c1ccoc1C | 0.02 | -11* | i | i | i | i | i | i | i | i
COc1ccc(OC)c(-n2c(-c3ccccc3)n[nH]c2=S)c1 | 0.07 | -5.2* | i | i | i | i | i | i | i | i
O=C(CN1C(=O)NC2NC(=O)NC21)N/N=C/c1ccc(F)cc1 (centres undefined) | 1.5 | i | i | i | i | i | . | . | . | .
O=C(Cn1c(=O)oc2cc(S(=O)(=O)NCc3ccccc3)ccc21)NCc1ccco1 | 1.6 | i | i | i | i | i | . | . | . | .
CCC(C)NC(=O)COC(=O)c1ccc(Cl)cc1O (centres undefined) | -0.58 | i | i | i | i | i | . | . | . | .
O=C1/C(=C/c2ccc(O)cc2)CCc2ccc([N+](=O)[O-])cc21 | -0.35 | i | i | i | i | i | . | . | . | .
Cc1cc(NC(=O)c2cccnc2)ccc1Br | -0.38 | -7.5* | i | i | i | i | i | i | i | i
